Measured values taken from ChEMBL document CHEMBL2057123, “Design and synthesis of novel lactate dehydrogenase A inhibitors by fragment-based lead generation” (J Med Chem, 2012).
Active and inactive are the calls of the source. The calls are words filed in the database; no cut-off is given here.

What was measured:
[1] = target: T1, L-lactate dehydrogenase A chain (Homo sapiens, UniProt P00338); assay: Inhibition of full length human recombinant LDHA expressed in Escherichia coli BL21 (DE3) cells after 10 mins by spectrophotometric analysis
[2] = target: T1, L-lactate dehydrogenase A chain; assay: Binding affinity to 6-His-tagged human LDHA (2 to 322 amino acid residue) expressed in Escherichia coli BL21 (DE3) cells by SPR analysis
[3] = target: L-lactate dehydrogenase B chain (Homo sapiens, UniProt P07195); assay: Inhibition of human recombinant LDHB (2 to 334 amino acid residue) expressed in Escherichia coli BL21 (DE3) cells after 10 mins by spectrophotometric analysis
[4] = target: T1, L-lactate dehydrogenase A chain; assay: Binding affinity to 6-His-tagged human LDHA (2 to 322 amino acid residue) expressed in Escherichia coli BL21 (DE3) cells by NMR analysis in presence of NAD+
Outline: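 Ligand-observed NMR at 298 K, 600 MHz, in 100 mM HEPES pH 7.5, 2 mM TCEP, 0.02% sodium azide, with 1 mM NAD⁺ present. Binding was detected by WaterLOGSY and T₁ρ-filtered 1D spectra (LDHA 40−48 μM monomer). […] Single experiment.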

[5] = target: T1, L-lactate dehydrogenase A chain; assay: Binding affinity to 6-His-tagged human LDHA (2 to 322 amino acid residue) expressed in Escherichia coli BL21 (DE3) cells by NMR analysis in presence of NADH

Chain of L-lactate dehydrogenase B chain (P07195 whole entry, the tested form may be a part): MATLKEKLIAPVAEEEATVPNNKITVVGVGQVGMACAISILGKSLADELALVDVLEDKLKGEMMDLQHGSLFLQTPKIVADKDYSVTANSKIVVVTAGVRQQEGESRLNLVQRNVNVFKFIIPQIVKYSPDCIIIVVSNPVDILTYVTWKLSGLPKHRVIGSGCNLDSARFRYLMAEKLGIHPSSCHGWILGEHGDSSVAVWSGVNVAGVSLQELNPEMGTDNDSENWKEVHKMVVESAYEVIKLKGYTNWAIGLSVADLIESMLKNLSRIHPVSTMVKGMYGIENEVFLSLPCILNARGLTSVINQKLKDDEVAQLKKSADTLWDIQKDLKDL

| IC50 [1] [µM] | Kd ([2]; read-out: Kd) [µM] | Kd ([5]; read-out: Kd) [µM] | further results | Compound |
| --- | --- | --- | --- | --- |
| 29.5 | 1.2 |  |  | Cc1nc2ccc(NC(=O)CCNC(=O)NCCc3ccc(OC(C(=O)O)C(=O)O)cc3)cc2s1 |
| > 500 | 790 |  |  | CC(=O)Nc1ccc2nc(C)sc2c1 |
| 132 | 12.8 |  | IC50 [3]: 9.4 µM; Activity [4]: Active | NC(=O)C1=CN([C@@H]2O[C@H](COP(=O)(O)OP(=O)(O)OC[C@H]3O[C@@H](n4cnc5c(N)ncnc54)[C@H](O)[C@@H]3O)[C@@H](O)[C@H]2O)CCC1 |
| 0.5 |  |  |  | Cc1nc2ccc(NC(=O)CCNC(=O)CCCc3ccc(CC(C(=O)O)C(=O)O)cc3)cc2s1 |
| > 500 |  | 4000 | Kd ([2]; bl21-de3): Not Active | NC(=O)C1=CN([C@@H]2O[C@H](COP(=O)(O)O)[C@@H](O)[C@H]2O)C=CC1 |
| 86.2 | 3.2 |  |  | Cc1nc2ccc(NC(=O)CCNC(=O)NCCOc3ccc(CCC(=O)O)cc3)cc2s1 |
|  |  | 5000 |  | O=C(O)CC(=O)O [MALONIC ACID] |
| > 500 | 1600 | 300 |  | O=c1[nH]n(-c2ccccc2)c2ncccc12 |
|  |  |  | Kd ([5]; bl21-de3): Active | Cc1nc2ccc(NC(=O)CCNC(N)=O)cc2s1 |
| > 500 | 500 | 540 |  | Cc1nc2ccc(NC(=O)CCC(=O)O)cc2s1 |
| 0.27 | 0.008 |  |  | CCCSc1nc2ccc(NC(=O)CCNC(=O)CCCc3ccc(CC(C(=O)O)C(=O)O)cc3)cc2s1 |
| 1.9 |  |  |  | Cc1nc2ccc(NC(=O)CCNC(=O)NCCc3ccc(CC(C(=O)O)C(=O)O)cc3)cc2s1 |
| > 500 | 35 |  | Kd ([5]; bl21-de3): Active | CCCSc1nc2ccc(NC(=O)CCNC(N)=O)cc2s1 |
| > 500 |  | 1400 | Kd ([2]; bl21-de3): Not Active | c1cncc(-c2nc3ccccc3[nH]2)c1 |
| 3.1 | 0.046 |  |  | CCCSc1nc2ccc(NC(=O)CCNC(=O)NCCOc3ccc(CC(C(=O)O)C(=O)O)cc3)cc2s1 |
| > 500 |  | 400 | Kd ([2]; bl21-de3): Not Active | NS(=O)(=O)c1ccc(O)c2ccccc12 |
| 0.29 | 0.06 |  |  | CCCSc1nc2ccc(NC(=O)CCNC(=O)NCCc3ccc(CC(C(=O)O)C(=O)O)cc3)cc2s1 |
| > 500 |  | 650 | Kd ([2]; bl21-de3): Not Active | Nc1ncnc2c1ncn2[C@@H]1O[C@H](COP(=O)(O)O)[C@@H](O)[C@H]1O [ADENOSINE PHOSPHATE] |
| 4.2 |  |  |  | Cc1nc2ccc(NC(=O)CCNC(=O)NCCOc3ccc(CC(C(=O)O)C(=O)O)cc3)cc2s1 |
| > 500 | 40 | 92 |  | CCCSc1nc2ccc(NC(=O)CCC(=O)O)cc2s1 |
| > 500 | 1100 | 240 |  | COc1ccc(CC(C(=O)O)C(=O)O)cc1 |
| > 500 | 3000 | 2400 |  | COCCNc1ncnc2ccccc12 |
|  |  |  | Kd ([2]; bl21-de3): Not Active | Clc1ccccc1-c1nnn[nH]1 |
| > 500 |  | > 9 |  | O=C(O)c1cc2c(C(F)(F)F)cc(-c3ccccc3)cc2n1O |
| 450 |  |  | IC50 [3]: 7.8 µM; Kd ([2]; bl21-de3): Not Active | O=C(O)c1nsnc1O |
| 7.4 | 0.18 |  |  | CCCSc1nc2ccc(NC(=O)CCNC(=O)NCCc3ccc(OC(C(=O)O)C(=O)O)cc3)cc2s1 |
| > 500 |  | 640 | Kd ([2]; bl21-de3): Not Active | O=C(O)c1ccc2ccccc2c1O [CARBOXYNAPHTHOL] |
